# ChEMBL document CHEMBL1139368, “Pt(II) complexes of a combretastatin A-4 analogous chalcone: effects of conjugation on cytotoxicity, tumor specificity, and long-term tumor growth suppression” (J Med Chem, 2009)
# The source made the active and inactive calls. The calls are words filed in the database; no cut-off is given here.
# Legend:
# [1] = tested on: HCT-116; assay: Cytotoxicity against human HCT116 cells after 96 hrs by SRB assay; type: functional, cell-based; conditions: HCT-116, 96 h
# In short: (§1)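 Monolayer cultures in RPMI 1640 with 10% heat-inactivated FBS and streptomycin/penicillin, 37 °C, 5% CO₂. Cells seeded day 0 at densities giving exponential growth, exposed day 1 to 0.001–10 μM, SRB read day 5 (96 h exposure); surviving cells as percentage of untreated controls, IC₅₀ taken from dose–response curves. Three independent experiments for some compounds, two for others.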
# [2] = tested on: A-431; assay: Cytotoxicity against human A431 cells after 96 hrs by SRB assay; type: functional, cell-based; conditions: A-431, 96 h; in short: as §1
# [3] = tested on: A253 cell line; assay: Suppression of regrowth in human A253 cells at 10 nM treated for 96 hrs and measured over 10 days by SRB assay; type: functional, cell-based
# In short: (§2)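 SRB regrowth test: cells exposed 96 h to serial dilutions, chosen around IC₉₀, then fixed at once (day 0) or washed drug-free and grown in fresh medium for 2, 4, 6 or 10 days before SRB staining. Three independent experiments.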
# [4] = Cytotoxicity against human 2102EP cells after 96 hrs by SRB assay; type: functional, cell-based; in short: as §1
# [5] = tested on: HT-29; assay: Cytotoxicity against human HT-29 cells after 96 hrs by SRB assay; type: functional, cell-based; conditions: HT-29, 96 h; in short: as §1
# [6] = tested on: A-431; assay: Suppression of regrowth in human A431 cells at 10 nM treated for 96 hrs and measured over 10 days by SRB assay; type: functional, cell-based; in short: as §2
# [7] = tested on: DLD-1; assay: Cytotoxicity against human DLD1 cells after 96 hrs by SRB assay; type: functional, cell-based; conditions: DLD-1, 96 h; in short: as §1
# [8] = tested on: BT-474; assay: Cytotoxicity against human BT474 cells after 96 hrs by SRB assay; type: functional, cell-based; conditions: BT-474, 96 h; in short: as §1
# [9] = tested on: A2780; assay: Suppression of regrowth in human A2780 cells at 10 nM treated for 96 hrs and measured over 10 days by SRB assay; type: functional, cell-based; in short: as §2
# [10] = tested on: A549; assay: Cytotoxicity against human A549 cells after 96 hrs by SRB assay; type: functional, cell-based; conditions: A549, 96 h; in short: as §1
# [11] = tested on: A2780; assay: Cytotoxicity against human A2780 cells after 96 hrs by SRB assay; type: functional, cell-based; conditions: A2780, 96 h; in short: as §1
# [12] = tested on: A-427; assay: Cytotoxicity against human A427 cells after 96 hrs by SRB assay; type: functional, cell-based; conditions: A-427, 96 h; in short: as §1
# [13] = Cytotoxicity against human NCI-H322 cells after 96 hrs by SRB assay; type: functional, cell-based; conditions: NCI-H322, 96 h; in short: as §1
# [14] = tested on: A2780; assay: Induction of apoptosis in human A2780 cells assessed as PARP cleavage at 1 uM after 24 hrs by Western blot analysis; type: functional, cell-based
# In short: (§3)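 Cells treated 24 h at 1 μM, then rinsed in PBS and lysed in RIPA buffer with protease inhibitors. 40 μg protein per lane on SDS–PAGE, blotted to nitrocellulose, blocked in 5% milk/PBST, probed 2 h with mouse monoclonals against caspase-3, PARP and actin (loading control). HRP secondary, ECL detection, compared with untreated control.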
# [15] = Induction of apoptosis in human WW070327 cells assessed as increase in cleaved/activated form of caspase 3 at 1 uM after 24 hrs by Western blot analysis; type: cell-based; conditions: ww070327, 24 h; in short: as §3
# [16] = tested on: DLD-1; assay: Induction of apoptosis in human DLD1 cells assessed as PARP cleavage at 1 uM after 24 hrs by Western blot analysis; type: functional, cell-based; in short: as §3
# [17] = tested on: 518A2; assay: Induction of apoptosis in human 518A2 cells assessed as PARP cleavage at 1 uM after 24 hrs by Western blot analysis; type: functional, cell-based; in short: as §3
# [18] = Cytotoxicity against human 518A2 cells after 96 hrs by SRB assay; type: functional, cell-based; conditions: 518A2, 96 h; in short: as §1
# [19] = tested on: 518A2; assay: Induction of apoptosis in human 518A2 cells at 10 uM after 15 hrs by TUNEL assay; type: functional
# In short: (§4)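 TUNEL with fluorescein-tagged nucleotides labelling 3'-OH DNA ends, on HL-60 and 518A2 cells exposed to 10 μM for 15 h. Apoptotic cells were counted as green fluorescent spots under fluorescence microscopy and related to total cell number.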
# [20] = Cytotoxicity against human 1411HP cells after 96 hrs by SRB assay; type: functional, cell-based; in short: as §1
# [21] = Cytotoxicity against human H12.1 cells after 96 hrs by SRB assay; type: functional, cell-based; in short: as §1
# [22] = Induction of apoptosis in human WW070327 cells assessed as PARP cleavage at 1 uM after 24 hrs by Western blot analysis; type: cell-based; conditions: ww070327, 24 h; in short: as §3
# [23] = Inhibition of tubulin polymerization at 3 uM; conditions: TDE = time-dependent effect
# In short: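 Commercial fluorescence-based tubulin polymerization kit, run as the manufacturer directs, compounds at 3 μM. Polymerization followed as RFU at excitation 360 nm, emission 465 nm. Three independent experiments.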
# [24] = tested on: DLD-1; assay: Induction of apoptosis in human DLD1 cells assessed as increase in cleaved/activated form of caspase 3 at 1 uM after 24 hrs by Western blot analysis; type: functional, cell-based; in short: as §3
# [25] = tested on: MCF7; assay: Cytotoxicity against human MCF7 cells after 96 hrs by SRB assay; type: functional, cell-based; conditions: MCF7, 96 h; in short: as §1
# [26] = tested on: 518A2; assay: Induction of apoptosis in human 518A2 cells assessed as increase in cleaved/activated form of caspase 3 at 1 uM after 24 hrs by Western blot analysis; type: functional, cell-based; in short: as §3
# [27] = tested on: A2780; assay: Induction of apoptosis in human A2780 cells assessed as increase in cleaved/activated form of caspase 3 at 1 uM after 24 hrs by Western blot analysis; type: functional, cell-based; in short: as §3
# [28] = tested on: HCT-8; assay: Cytotoxicity against human HCT8 cells after 96 hrs by SRB assay; type: functional, cell-based; conditions: HCT-8, 96 h; in short: as §1
# [29] = tested on: HL-60; assay: Induction of apoptosis in human HL60 cells at 10 uM after 15 hrs by TUNEL assay; type: functional; in short: as §4
# [30] = tested on: 8505C; assay: Cytotoxicity against human 8505C cells after 96 hrs by SRB assay; type: functional, cell-based; in short: as §1
# [31] = tested on: SW480; assay: Cytotoxicity against human SW480 cells after 96 hrs by SRB assay; type: functional, cell-based; conditions: SW480, 96 h; in short: as §1
# [32] = tested on: HL-60; assay: Induction of apoptosis in human HL60 cells assessed as processing of procaspase 9 to activated caspase 9 at 10 uM by Western blotting; type: functional, cell-based; conditions: TDE = time-dependent effect
# In short: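 HL-60 cells at 0.5 × 10⁶/mL, exposed to 10 μM (in 1% DMF/99% PBS) at 37 °C, sampled at 0, 3, 7, 24 and 30 h. Lysed in Tris/NaCl/Triton X-100 buffer pH 7.4, 60 μg protein on 12% SDS–PAGE, PVDF blot, anti-caspase-9 1:10,000, HRP secondary, chemiluminescence. Procaspase-9 (~46 kDa) and cleaved form (~35 kDa) followed.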
# [33] = Cytotoxicity against human A253 cells after 96 hrs by SRB assay; type: functional, cell-based; conditions: A253, 96 h; in short: as §1
# [34] = tested on: NCI-H358; assay: Cytotoxicity against human NCI-H358 cells after 96 hrs by SRB assay; type: functional, cell-based; conditions: NCI-H358, 96 h; in short: as §1
# [35] = tested on: SW-1736; assay: Cytotoxicity against human SW1736 cells after 96 hrs by SRB assay; type: functional, cell-based; conditions: SW-1736, 96 h; in short: as §1
# [36] = tested on: FaDu; assay: Cytotoxicity against human FADU cells after 96 hrs by SRB assay; type: functional, cell-based; in short: as §1
smiles,measurement,setting,value
COc1ccc(/C=C/C(=O)c2cc(OC)c(OC)c(OC)c2)cc1O,IC50,[1],25.1 nM
same,IC50,[2],15 nM
same,Activity,[3],Active
same,IC50,[4],31.4 nM
same,IC50,[5],2600 nM
same,Activity,[6],Active
same,IC50,[7],32.3 nM
same,IC50,[8],193 nM
same,Activity,[9],Active
same,IC50,[10],67.5 nM
same,IC50,[11],15.6 nM
same,IC50,[12],51.2 nM
same,IC50,[13],39 nM
same,Activity,[14],Active
same,Activity,[15],Not Active
same,Activity,[16],Active
same,Activity,[17],Active
same,IC50,[18],33.6 nM
same,Activity,[19],50%
same,IC50,[20],142 nM
same,IC50,[21],33.6 nM
same,Activity,[22],Not Active
same,Activity,[23],tde
same,Activity,[24],Active
same,IC50,[25],22.3 nM
same,Activity,[26],Active
same,Activity,[27],Active
same,IC50,[28],56 nM
same,Activity,[29],40%
same,IC50,[30],49.7 nM
same,IC50,[31],102 nM
same,Activity,[32],tde
same,IC50,[33],22.8 nM
same,IC50,[34],17.1 nM
same,IC50,[35],27.5 nM
same,IC50,[36],41 nM
